Assay results taken from ChEMBL document CHEMBL2093137, “WHO-TDR NTD Screening”.
Values after ≈ are worked out from the molar mass of the structure shown.

How the values were obtained:
Trypanosoma cruzi = experiment: WHO-TDR: Chagas disease; assay type: functional, organism-based, Homo sapiens; settings: MRC5
In short: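 Each IC50 reflects antiparasitic potency against intracellular amastigotes of Trypanosoma cruzi Tulahuen CL2 beta-galactosidase strain. These were cultured in MRC-5SV2 human lung fibroblasts and exposed to a 10,000-compound diverse Life Chemicals library screened according to published standard procedures with a reference drug as positive control.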

Leishmania infantum = experiment: WHO-TDR: Leishmaniasis; assay type: functional, organism-based, Mus musculus; settings: Macrophage
In short: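 Values are IC50 figures for antiparasitic potency. They come from a whole-organism screen of a 10,000-compound diverse Life Chemicals library against Leishmania infantum MHOM/MA(BE)/67 amastigotes inside murine peritoneal macrophage host cells.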

[1] = test system: Trypanosoma brucei brucei; experiment: WHO-TDR: Human African Trypanosomiasis (HAT); assay type: functional, organism-based; settings: Squib-427
In short: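 Values are IC50 figures for antiparasitic potency. They come from a whole-organism screen of 10,000 diverse Life Chemicals compounds against bloodstream-form Trypanosoma brucei (Squib 427 strain).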

Schistosoma mansoni = experiment: WHO-TDR: Schistosomiasis; assay type: functional; set-up: concentration or dose not given beside the values
In short: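 Values are reported as percent inhibition and IC50. They come from a whole-organism screen of a 10,000-compound diverse Life Chemicals library against larval and/or adult worms of Schistosoma mansoni, Puerto Rican strain. The library had been filtered for drug-likeness and reactive groups.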

Onchocerca ochengi = experiment: WHO-TDR: Onchocerciasis; assay type: functional; set-up: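 at 12.5 µM on microfilariae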
In short: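 Values are reported as percent inhibition and as IC50. They come from a whole-organism screen of a 10,000-compound diverse Life Chemicals library against microfilariae of Onchocerca ochengi or Onchocerca lienalis. The screen followed previously published standard procedures, with reference drugs as positive controls.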

[2] = WHO-TDR: Cytotoxicity; assay type: toxicity, cell-based; settings: human, MRC5 cells
Plasmodium falciparum K1 = experiment: WHO-TDR: Malaria; assay type: functional, organism-based, Homo sapiens; settings: Erythrocyte
In short: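 Values are IC50 figures for antiplasmodial potency. They come from a whole-organism screen of 10,000 diverse Life Chemicals compounds against Plasmodium falciparum K1 growing inside human red blood cells, run by previously published standard procedures.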

Brugia malayi = experiment: WHO-TDR: Lymphatic Filariasis; assay type: functional; set-up: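 tested at 10 µM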
In short: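 Values are percent inhibition and IC50 from a whole-organism screen against Brugia malayi microfilariae. The compounds, 10,000 in all, came from a diverse Life Chemicals library filtered for drug-likeness and reactive groups.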

Compound	IC50 (Leishmania infantum) [µg/mL]	IC50 [1] [µg/mL]	IC50 (Plasmodium falciparum K1) [µg/mL]	IC50 (Trypanosoma cruzi) [µg/mL]	% Inhibition (Schistosoma mansoni) [%]	% Inhibition (Onchocerca ochengi) [%]	IC50 [2] [µg/mL]	% Inhibition (Brugia malayi) [%]
CC(=O)c1sc(NC(=O)C2CCCCN2S(C)(=O)=O)nc1-c1ccccc1 (stereo not drawn)	> 12.2	3.12 (≈ 7.67 µM)	> 12.2	4.06 (≈ 9.97 µM)	0	100	> 12.2	0
CC(=O)N1CCc2ccc(NC(=O)c3ccc(F)c(F)c3)cc21	0.307 (≈ 0.971 µM)	> 9.49	> 9.49	2.93 (≈ 9.25 µM)	8.3	75	> 9.49	0
Cc1cc(-c2nnc(NC(=O)CSc3ccc(F)cc3)o2)nn1C	0.337 (≈ 0.97 µM)	> 10.4	> 10.4	> 10.4	0	0	> 10.4	33.33
O=S(=O)(CCCOc1ccc(F)cc1)NCc1c(F)cccc1F	0.349 (≈ 0.971 µM)	> 10.8	> 10.8	5.73 (≈ 16 µM)	0	50	> 10.8	0
COc1ccc(-c2cccc(NC(=O)Nc3ccc(C)cc3)c2)nn1	> 10	> 10	> 10	7.36 (≈ 22 µM)	58.3	100	> 10	0
Cc1ccc(-c2ccc(=O)n(CCCNS(=O)(=O)c3ccc(Cl)s3)n2)cc1	> 12.7	> 12.7	> 12.7	> 12.7	0	100	5.29 (≈ 12.5 µM)	0
CC1CC(C)CN(S(=O)(=O)CCCOc2ccc3c(c2)OCO3)C1 (stereo not drawn)	> 10.7	> 10.7	> 10.7	> 10.7	100	0	4.25 (≈ 11.9 µM)	20
Cc1ccnc(Nc2ccc(N3CCN(C(=O)c4ccc(F)cc4)CC3)nn2)c1	0.381 (≈ 0.971 µM)	> 11.8	> 11.8	> 11.8	0	0	> 11.8	0
O=C(CSc1ccc(NC(=O)c2cccs2)nn1)c1ccc(Cl)cc1	> 11.7	> 11.7	> 11.7	> 11.7	0	100	3.14 (≈ 8.05 µM)	0

Second part, led by results:

IC50 (Leishmania infantum) [µg/mL]	IC50 [1] [µg/mL]	IC50 (Plasmodium falciparum K1) [µg/mL]	Compound	IC50 (Trypanosoma cruzi) [µg/mL]	% Inhibition (Schistosoma mansoni) [%]	% Inhibition (Onchocerca ochengi) [%]	IC50 [2] [µg/mL]	% Inhibition (Brugia malayi) [%]
> 10	> 10	> 10	CCn1ccc(C(=O)Nc2ccc(C)cc2C(=O)c2ccccc2)n1	> 10	0	100	> 10	0
0.402 (≈ 1.18 µM)	> 12.4	> 12.4	CCn1ccnc1N1CCN(CC(=O)NCc2ccc(C)cc2)CC1	> 12.4	0	0	> 12.4	0
0.328 (≈ 0.972 µM)	3.2 (≈ 9.49 µM)	4.13 (≈ 12.3 µM)	O=C(C1CCCC1)N1CCN(c2ccc(-c3ccccn3)nn2)CC1	1.19 (≈ 3.52 µM)	41.7	0	4.9 (≈ 14.5 µM)	33.33
> 12.1	> 12.1	> 12.1	Cc1ccc(NC(=O)N2CCN(c3ccc(Nc4cccnc4)nn3)CC2)cc1C	> 12.1	0	100	> 12.1	0
0.35 (≈ 0.971 µM)	> 10.8	> 10.8	O=C(c1ccccc1)N1CCN(c2ccc(Nc3ccccn3)nn2)CC1	> 10.8	0	0	> 10.8	0
0.464 (≈ 1.05 µM)	> 14.3	> 14.3	COc1ccc(CC(=O)N2CCN(c3nccn3-c3cccc(Cl)c3)CC2)cc1OC	> 14.3	16.7	0	> 14.3	0
> 10.5	> 10.5	> 10.5	O=S(=O)(CCCOc1ccc(F)cc1)NCCCc1ccccc1	> 10.5	0	100	10.5 (≈ 30 µM)	0
